# Results from publication PMC9056700 (RSC Advances, 2020).
# Read-outs that look alike come from different tables or passages of the source. Marks after values point to notes of the source that are not given here.
# Tests used:
# [1] = tested on: P388 mouse lymphocytic leukemia cells; conditions: cited from earlier work; for ED50: taken from a previous report
# [2] = VT-1H NMR quantification of the square/folded conformational equilibrium; type: physicochemical; conditions: CH3CN-d3, calculated from ΔG° = ΔH° − TΔS° with van't Hoff parameters
# Outline: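 Peptide at about 5.0 mM in CH3CN-d3, with shifts referenced to internal […] (0.00 ppm). Protons assigned by 2D-COSY and ROESY (500 ms mixing time). ΔH° and ΔS° came from a linear van't Hoff plot of ln K versus 1/T, and ΔG° at 298 K was then calculated from these parameters.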
Substance,"cytotoxicity (in words) ([1]; P388 cells, folded reference peptide)",ED50 ([1]; P388 cells),cytotoxicity (in words) [1],"ΔG° at 298 K (conformational free energy, square to folded form) [2]"
cyclo(-Ile-alloThr-D-Val-Thz-)2 (head to tail) [dASC],no cytotoxicity,>100 ^h μg mL^−1,no cytotoxicity,–
Ascidiacyclamide [Peptide 1],–,10.5 ^a μg mL^−1,–,2.19 kJ/mol
